# Shown are actives, neighbours in structure and some others; about 2.2% of the full set was active somewhere.
# HNF4A DNA FP = change in binding of human HNF4 alpha to DNA | HNF4a-FITC DNA binding, fluorescence polarization, 1 h | P41235 | actives 0.3% (n = 360,000) | activity change, % at 10 µM | AID 1224865; in the data active means activity change above about 30%, passing the limit was not always enough
# Target sequence (P41235 whole entry, looked up): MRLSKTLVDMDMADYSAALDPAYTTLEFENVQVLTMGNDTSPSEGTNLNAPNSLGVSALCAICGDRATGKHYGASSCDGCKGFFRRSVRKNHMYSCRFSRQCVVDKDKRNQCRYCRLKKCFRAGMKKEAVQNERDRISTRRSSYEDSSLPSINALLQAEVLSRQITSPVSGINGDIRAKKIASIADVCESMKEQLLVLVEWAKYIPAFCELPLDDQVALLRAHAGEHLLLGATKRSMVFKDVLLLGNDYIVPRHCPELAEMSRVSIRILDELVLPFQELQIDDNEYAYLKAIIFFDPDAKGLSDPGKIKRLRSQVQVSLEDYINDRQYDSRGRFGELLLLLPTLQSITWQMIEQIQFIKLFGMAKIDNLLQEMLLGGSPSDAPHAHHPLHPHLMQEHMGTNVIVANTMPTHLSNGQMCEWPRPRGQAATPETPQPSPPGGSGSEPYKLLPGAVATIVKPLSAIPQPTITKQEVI
# CSN deneddyl inh = CSN deneddylation inhibition; inhibition, % at 12.5 µM; Purified CSN, SCF-Nedd8-OG deneddylation, fluorescence polarization; actives 0.38% (n = 360,000); Q92905;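 active means pattern-corrected inhibition above about 35%, with an unprinted fluorescence ratio check between 0.5 and 1.5, limit read from the data, passing the limit was not always enough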
#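 Test system: purified human Csn5 enzyme expressed in HEK293T cells. Amount: 0.24 nM enzyme. Reagent: SCFSkp2-Nedd8OG substrate at 10 nM final. Schedule: 90 min incubation of compound, enzyme and substrate at room temperature. Detection: fluorescence polarization. Read-out: % inhibition of substrate cleavage by Csn5.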
# Myeloid diff MLP = myeloid differentiation induction; calls only at 10 µM; ER-HoxA9 myeloid progenitors, lysozyme-GFP differentiation, flow cytometry; AID 624256; actives 1% (n = 360,000);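 active means normalized GFP-positive differentiation at or above the plate's own cutoff, the solvent-only control mean plus 3 SD; inconclusive means no clear call, values can overlap the other calls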;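 further: cells exposed to compound for four days before flow analysis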
# Granule exo inh = blocks lytic granule exocytosis | inhibition, % at 10 µM | TALL-104 LAMP-1 surface exposure, flow cytometry; cells stimulated with thapsigargin and PMA | AID 651702 | actives 0.66% (n = 360,000);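 active means inhibition above about 55%, limit read from the data; inconclusive means no clear call, values can overlap the other calls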
# Granule exo CP1 = lytic granule exocytosis inhibition; shares compounds with Granule exo inh; TALL-104 cells, LAMP-1 externalization, flow cytometry; stimulated with PMA plus thapsigargin; inhibition, % at 10 µM; actives 11% (n = 1,500); AID 651954; in the data active means inhibition above about 60%
# Numbers stand for hits; 0 = inactive; ? = inconclusive; - = not tested or not shown; + = active, no number.
SMILES,HNF4A DNA FP,CSN deneddyl inh,Myeloid diff MLP,Granule exo inh,Granule exo CP1
O=C1C2CCCCN2C(=O)N1CCCCN1CCN(c2ccccc2Oc2ccccc2)CC1 (centres undefined),0,0,0,0,-
COc1ccc(CCN2CCCC(CN(C)Cc3cccc(OC)c3)C2)cc1 (centres undefined),0,0,0,56,0
c1ccc2[nH]c(Cn3nnc4ccccc43)nc2c1,0,0,0,59,0
CC(C)(C)NC(=O)C(OC(=O)c1cccs1)c1ccc(F)cc1 (centres undefined),0,0,0,66,0
COc1cc(OC)cc(C(=O)NCCNc2nc3cc(C)cc(C)c3cc2C#N)c1,0,0,0,61,0
COc1ccc(CNC(=O)C2CCN(C(=O)c3csc(Nc4ccc(C)cc4)n3)CC2)cc1,0,0,0,58,0
Cc1nc(SCC(=O)NCc2ccco2)c2c(C)c(C)sc2n1,0,0,0,0,-
Cc1cc(Cl)c(S(N)(=O)=O)cc1OCC(N)=O,0,0,0,0,-
Fc1ccc(/C=C\c2nccc3c2[nH]c2ccccc23)cc1,0,0,0,83,93
Cn1ncc([N+](=O)[O-])c1C(=O)NC1CCCCC1,0,0,0,0,-
COc1ccc(CN(C)C(=O)CNC(=O)c2sc3ccccc3c2Cl)c(OC)c1,0,0,0,0,-
O=C(Cc1cccs1)N(Cc1cccs1)C1(C(=O)NC2CCCC2)CCCCC1,0,0,0,77,0
CC(C)N(CC(N)=O)c1ccc(S(=O)(=O)N2CCCC2)cn1,0,0,0,0,-
O=C(Nc1ccc(C(=O)N2CCOCC2)cc1)C1CC1,0,0,0,0,-
NS(=O)(=O)c1ccc(-c2ccc(C=C3C(=O)c4ccccc4C3=O)o2)cc1,0,0,0,0,-
Cc1ccc(S(=O)(=O)N2CCN(C(=O)Cn3nc(C)c([N+](=O)[O-])c3C)CC2)c(C)c1,0,0,0,0,-
NC(=O)C1CN(C(=O)c2cccc(S(=O)(=O)N3CCc4ccccc43)c2)c2ccccc2O1 (centres undefined),0,0,0,0,-
Cc1ccc(OCc2ccc([N+](=O)[O-])cc2)c([N+](=O)[O-])n1,0,0,0,0,-
C/C=C/c1ccc(OCCOCCNCc2ccccc2)c(OC)c1,0,0,0,70,0
CCc1ccc(N(C(C)=O)C2C=CS(=O)(=O)C2)cc1 (centres undefined),0,0,0,75,0
O=C(COC(=O)CNC(=O)c1ccc(Cl)cc1Cl)Nc1cccc(S(=O)(=O)N2CCCC2)c1,0,0,0,0,-
CC12CCCCC1C(C(N)=O)C(=O)O2 (centres undefined),0,0,0,0,-
Cc1ccc(S(=O)(=O)N2CCN(c3nc(CN4CCCC4)nc4sc(C)c(C)c34)CC2)cc1,0,0,0,0,-
Cc1cc(C)c(S(=O)(=O)N2CCN(c3ccc([N+](=O)[O-])c(-n4nc(C)cc4C)c3)CC2)c(C)c1,0,0,0,0,-
Cc1ccc(S(=O)(=O)N2CCOCC2)cc1NC(=O)CN1CCC(Cc2ccccc2)CC1,0,0,0,71,0
SMILES,HNF4A DNA FP,CSN deneddyl inh,Myeloid diff MLP,Granule exo inh,Granule exo CP1
Cc1ccc(-c2nc(CS(=O)CC(=O)NC3CCCC(C)C3C)c(C)o2)cc1 (centres undefined),0,0,0,0,-
O=C(CCN1CCCCC1)c1ccc2c(c1)OCO2,0,0,0,80,0
Cc1cc(C)c(CN2CCN(CCCn3cnc(C(=O)Nc4ccc(C)c(C)c4)n3)CC2)c(C)c1,0,0,0,57,0
COc1ccc(C(C(=O)NCC2CCCO2)N(C(=O)c2snc(C(N)=O)c2N)c2ccccc2C)cc1OC (centres undefined),0,0,0,0,-
CCCNC(=O)C(=O)NCC(c1ccc2c(c1)OCO2)N1CCN(c2ccc(F)cc2)CC1 (centres undefined),0,0,0,0,-
O=C(Nc1ccccc1N1CCOCC1)c1cccc(Oc2ccccc2)c1,0,0,0,63,0
CN(C)CCN1CC(O)=C(c2nc3ccccc3s2)C1=N,0,0,0,0,-
Cc1cc(C)c(S(=O)(=O)N2CCN(C(=O)N3CCOCC3)CC2)c(C)c1,0,0,0,0,-
CC(Oc1ccc2ccc(=O)oc2c1)C(=O)NC1CCN(Cc2ccccc2)CC1 (centres undefined),0,0,0,0,-
CCCCC[C@H](C)N1C[C@@H](COCc2ccccc2)Oc2cc(N3CC[C@H](N(C)C)C3)ccc2S1(=O)=O,0,0,0,75,0

# Screening results from PubChem.
